Data set [1] is described as follows: Displacement of [125I]IMPY from beta amyloid protein plaques in Alzheimer's disease patient brain. Also noted: species or system Homo sapiens. In a few lines: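 Competition binding to pooled gray-matter homogenates from four AD brains (approximately 100 mg wet tissue/mL in PBS pH 7.4; 20–50 μg per tube). [125I]2 at 0.04–0.06 nM; inhibitors 10^-5–10^-10 M in PBS with 0.1% BSA; final volume 1 mL. Nonspecific binding with 600 nM 2. Incubated 37 °C, 2 h; GF/B filtration, gamma counting. Ki from nonlinear regression.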

Data set [2] deals with Thyroid gland. The data set can be described thus: Biodistribution in ICR mouse thyroid at 5 to 10 uCi, iv after 1 hr. The data set is classed as ADME, organism-based. Particulars: in vivo. In a few lines: (§1)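 Male ICR mice (22–25 g) under isoflurane anesthesia; [125I] or [18F] tracer (5–10 μCi) in 0.15 mL of 0.1% bovine serum albumin solution injected into the tail vein. Groups of n = 3 per time point, killed by cervical dislocation. Organs removed, weighed and gamma-counted against diluted aliquots of injected dose, giving % dose/organ and % ID/g. Total blood activity assumed as 7% of body weight.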

Data set [3] concerns Zone of skin. The data set can be described thus: Biodistribution in ICR mouse skin at 5 to 10 uCi, iv after 30 mins. The data set is classed as ADME, organism-based. Particulars: in vivo, 0.5 h. Summed up:
as §1

Data set [4] has as its system Zone of skin. In words: Biodistribution in ICR mouse skin at 5 to 10 uCi, iv after 2 hrs. The data set is classed as ADME, organism-based. Particulars: in vivo. Summed up:
as §1

In data set [5] the test system is Heart. The data set can be described thus: Biodistribution in ICR mouse heart at 5 to 10 uCi, iv after 2 mins. Conditions: in vivo. The data set is classed as ADME, organism-based. In a few lines:
as §1

For data set [6], the system named is Zone of skin. The data set can be described thus: Biodistribution in ICR mouse skin at 5 to 10 uCi, iv after 2 mins. The data set is classed as ADME, organism-based. Particulars: in vivo. Summed up:
as §1

For data set [7], the system named is Lung. The data set can be described thus: Biodistribution in ICR mouse lung at 5 to 10 uCi, iv after 30 mins. It counts as ADME, organism-based. Particulars: in vivo, 0.5 h. In a few lines:
as §1

Data set [8] has as its system Zone of skin. The data set can be described thus: Biodistribution in ICR mouse skin at 5 to 10 uCi, iv after 1 hr. The data set is classed as ADME, organism-based. Conditions: in vivo. In a few lines:
as §1

In data set [9] the test system is Blood. The data set can be described thus: Biodistribution in ICR mouse blood at 5 to 10 uCi, iv after 30 mins. The data set is classed as ADME, organism-based. Particulars: in vivo, 0.5 h. Summed up: as §1
Data set [10] has as its system Blood. In words: Biodistribution in ICR mouse blood at 5 to 10 uCi, iv after 2 hrs. Particulars: in vivo. It counts as ADME, organism-based. In a few lines:
as §1

Data set [11] concerns Muscle tissue. The data set can be described thus: Biodistribution in ICR mouse muscle at 5 to 10 uCi, iv after 2 mins. It counts as ADME, organism-based. Conditions: in vivo. Summed up: as §1
Data set [12] concerns Brain. The data set can be described thus: Biodistribution in ICR mouse brain at 5 to 10 uCi, iv after 2 mins. It counts as ADME, organism-based. Conditions: in vivo. In a few lines: as §1
The subject of data set [13] is Thyroid gland. In words: Biodistribution in ICR mouse thyroid at 5 to 10 uCi, iv after 30 mins. The data set is classed as ADME, organism-based. Particulars: in vivo, 0.5 h. Summed up:
as §1

Data set [14] relates to Lung. The data set can be described thus: Biodistribution in ICR mouse lung at 5 to 10 uCi, iv after 1 hr. The data set is classed as ADME, organism-based. Particulars: in vivo. Summed up:
as §1

In data set [15] the test system is Heart. In words: Biodistribution in ICR mouse heart at 5 to 10 uCi, iv after 1 hr. The data set is classed as ADME, organism-based. Conditions: in vivo. In a few lines:
as §1

Data set [16] relates to Liver. The data set can be described thus: Biodistribution in ICR mouse liver at 5 to 10 uCi, iv after 1 hr. It counts as ADME, organism-based. Conditions: in vivo. In a few lines:
as §1

Data set [17] has as its system Kidney. In words: Biodistribution in ICR mouse kidney at 5 to 10 uCi, iv after 1 hr. It counts as ADME, organism-based. Particulars: in vivo. In a few lines: as §1
Data set [18] has as its system Muscle tissue. In words: Biodistribution in ICR mouse muscle at 5 to 10 uCi, iv after 2 hrs. The data set is classed as ADME, organism-based. Conditions: in vivo. In a few lines:
as §1

For data set [19], the system named is Kidney. In words: Biodistribution in ICR mouse kidney at 5 to 10 uCi, iv after 2 mins. It counts as ADME, organism-based. Conditions: in vivo. Summed up:
as §1

Data set [20] concerns Lung. The data set can be described thus: Biodistribution in ICR mouse lung at 5 to 10 uCi, iv after 2 hrs. The data set is classed as ADME, organism-based. Particulars: in vivo. In a few lines:
as §1

Data set [21] has as its system Muscle tissue. The data set can be described thus: Biodistribution in ICR mouse muscle at 5 to 10 uCi, iv after 1 hr. The data set is classed as ADME, organism-based. Particulars: in vivo. In a few lines: as §1
The subject of data set [22] is Blood. In words: Biodistribution in ICR mouse blood at 5 to 10 uCi, iv after 1 hr. The data set is classed as ADME, organism-based. Conditions: in vivo. In a few lines:
as §1

For data set [23], the system named is Thyroid gland. In words: Biodistribution in ICR mouse thyroid at 5 to 10 uCi, iv after 2 mins. The data set is classed as ADME, organism-based. Conditions: in vivo. In a few lines: as §1
Data set [24] concerns Lung. In words: Biodistribution in ICR mouse lung at 5 to 10 uCi, iv after 2 mins. It counts as ADME, organism-based. Particulars: in vivo. In a few lines: as §1
The subject of data set [25] is Heart. The data set can be described thus: Biodistribution in ICR mouse heart at 5 to 10 uCi, iv after 30 mins. Particulars: in vivo, 0.5 h. The data set is classed as ADME, organism-based. In a few lines: as §1
The test system of data set [26] is Muscle tissue. In words: Biodistribution in ICR mouse muscle at 5 to 10 uCi, iv after 30 mins. The data set is classed as ADME, organism-based. Conditions: in vivo, 0.5 h. Summed up:
as §1

The test system of data set [27] is Brain. The data set can be described thus: Biodistribution in ICR mouse brain at 5 to 10 uCi, iv after 30 mins. The data set is classed as ADME, organism-based. Conditions: in vivo, 0.5 h. Summed up:
as §1

The test system of data set [28] is Spleen. In words: Biodistribution in ICR mouse spleen at 5 to 10 uCi, iv after 30 mins. It counts as ADME, organism-based. Particulars: in vivo, 0.5 h. Summed up: as §1
For data set [29], the system named is Liver. The data set can be described thus: Biodistribution in ICR mouse liver at 5 to 10 uCi, iv after 2 hrs. It counts as ADME, organism-based. Conditions: in vivo. In a few lines: as §1
Data set [30] deals with Spleen. The data set can be described thus: Biodistribution in ICR mouse spleen at 5 to 10 uCi, iv after 2 mins. It counts as ADME, organism-based. Conditions: in vivo. In a few lines:
as §1

Data set [31] relates to Liver. The data set can be described thus: Biodistribution in ICR mouse liver at 5 to 10 uCi, iv after 2 mins. The data set is classed as ADME, organism-based. Conditions: in vivo. Summed up:
as §1

Data set [32] has as its system Kidney. In words: Biodistribution in ICR mouse kidney at 5 to 10 uCi, iv after 30 mins. The data set is classed as ADME, organism-based. Conditions: in vivo, 0.5 h. In a few lines: as §1
Data set [33] deals with Thyroid gland. The data set can be described thus: Biodistribution in ICR mouse thyroid at 5 to 10 uCi, iv after 2 hrs. The data set is classed as ADME, organism-based. Conditions: in vivo. Summed up: as §1
A short description of data set [34]: Partition coefficient, log P of the compound. The data set is classed as physicochemical. Particulars: octanol/water. In a few lines: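 [125I] or [18F] tracer mixed with 3 g each of 1-octanol and 0.1 M phosphate buffer pH 7.4. Vortexed 3 min at room temperature, then centrifuged 5 min. Two 0.5 g samples from each layer counted; PC is the ratio of cpm/g in octanol to cpm/g in buffer. The octanol layer was repartitioned until values were consistent.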

The test system of data set [35] is Liver. In words: Biodistribution in ICR mouse liver at 5 to 10 uCi, iv after 30 mins. It counts as ADME, organism-based. Conditions: in vivo, 0.5 h. In a few lines:
as §1

For data set [36], the system named is Kidney. The data set can be described thus: Biodistribution in ICR mouse kidney at 5 to 10 uCi, iv after 2 hrs. Conditions: in vivo. It counts as ADME, organism-based. In a few lines:
as §1

In data set [37] the test system is Brain. In words: Biodistribution in ICR mouse brain at 5 to 10 uCi, iv after 1 hr. It counts as ADME, organism-based. Particulars: in vivo. Summed up:
as §1

Data set [38] relates to Heart. In words: Biodistribution in ICR mouse heart at 5 to 10 uCi, iv after 2 hrs. It counts as ADME, organism-based. Particulars: in vivo. Summed up: as §1
In data set [39] the test system is Brain. In words: Biodistribution in ICR mouse brain at 5 to 10 uCi, iv after 2 hrs. It counts as ADME, organism-based. Particulars: in vivo. Summed up: as §1
Data set [40] has as its system Blood. The data set can be described thus: Biodistribution in ICR mouse blood at 5 to 10 uCi, iv after 2 mins. The data set is classed as ADME, organism-based. Conditions: in vivo. In a few lines:
as §1

Data set [41] has as its system Spleen. In words: Biodistribution in ICR mouse spleen at 5 to 10 uCi, iv after 2 hrs. The data set is classed as ADME, organism-based. Conditions: in vivo. In a few lines:
as §1

For data set [42], the system named is Spleen. In words: Biodistribution in ICR mouse spleen at 5 to 10 uCi, iv after 1 hr. The data set is classed as ADME, organism-based. Particulars: in vivo. Summed up:
as §1

Structures are written as SMILES.

The Ki is a measure of affinity in units of concentration, obtained from inhibition or displacement. In the case of `CNc1ccc(-c2cn(-c3ccc(I)cc3)nn2)cc1`, the inhibition constant (Ki) in [1] came to 4 nM.
The same measure, in the same setting: the value for `CN(C)c1ccc(-c2cn(-c3ccc(I)cc3)nn2)cc1` was 8 nM; that for `CN(C)c1ccc(-c2cn(-c3ccc(OCCF)cc3)nn2)cc1` was 5 nM.
Regarding `CN(C)c1ccc(-c2cn(-c3ccc(OCCCO)cc3)nn2)cc1`, the affinity in data set [1] corresponds to a Ki of 75 nM.
A word on the logP: it is the decadic logarithm of the partition coefficient of the neutral form, usually between octanol and water. The low end stands for lower lipophilicity, the high end for higher lipophilicity. As to `CNc1ccc(-c2cn(-c3ccc([125I])cc3)nn2)cc1`, the Drug uptake in [2] was determined as 54.2 % ID/g; in [3], 2.34 % ID/g; in [4] it was 1.6 % ID/g; in [5], 7.45 % ID/g; in data set [6] it was 1.05 % ID/g; in data set [7], 4.86 % ID/g. Also, the Drug uptake in data set [8] is given as 1.81 % ID/g; in data set [9] it was 3.04 % ID/g; in data set [10], 2.06 % ID/g; in data set [11] it was 0.83 % ID/g; in [12], 9.4 % ID/g; in [13], 11.5 % ID/g. The Drug uptake came to 2.82 % ID/g in data set [14]; 1.1 % ID/g in data set [15]; 6.46 % ID/g in data set [16]; 3.71 % ID/g in [17]; 0.47 % ID/g in data set [18]; 13.4 % ID/g in data set [19]. The Drug uptake in data set [20] came to 2.83 % ID/g; in data set [21] it was 0.56 % ID/g; in data set [22], 2.04 % ID/g; in [23], 4.38 % ID/g; in [24], 16 % ID/g; in data set [25], 1.79 % ID/g. Also, the Drug uptake in data set [26] was determined as 1.07 % ID/g; in data set [27], 1.66 % ID/g; in [28], 1.8 % ID/g; in [29], 6 % ID/g; in [30], 4.9 % ID/g; in data set [31], 20.7 % ID/g. Also, the Drug uptake in [32] worked out at 6.43 % ID/g; in data set [33], 62.1 % ID/g; in [35] it was 11.1 % ID/g; in data set [36], 2.91 % ID/g; in data set [37], 0.7 % ID/g; in data set [38], 0.89 % ID/g. In addition, the Drug uptake in data set [39] was 0.43 % ID/g; in [40], 4.45 % ID/g; in data set [41] it was 1.16 % ID/g; in data set [42], 1.24 % ID/g. Moreover, the log partition coefficient (logP) in data set [34] turned out to be 3.
Consider `CN(C)c1ccc(-c2cn(-c3ccc(OCCCF)cc3)nn2)cc1`, for which the affinity in [1] corresponds to a Ki of 6.2 nM.
